# Where a chain is given by its changes, count along the chain named.
# Assays:
# OSBP^M446W = biological target: T1, OSBP^M446W (Homo sapiens, UniProt P22059, M446W); experiment: [3H]25-OHC binding assay, OSBP M446W mutant
# T1 sequence (P22059 1-807 M446W): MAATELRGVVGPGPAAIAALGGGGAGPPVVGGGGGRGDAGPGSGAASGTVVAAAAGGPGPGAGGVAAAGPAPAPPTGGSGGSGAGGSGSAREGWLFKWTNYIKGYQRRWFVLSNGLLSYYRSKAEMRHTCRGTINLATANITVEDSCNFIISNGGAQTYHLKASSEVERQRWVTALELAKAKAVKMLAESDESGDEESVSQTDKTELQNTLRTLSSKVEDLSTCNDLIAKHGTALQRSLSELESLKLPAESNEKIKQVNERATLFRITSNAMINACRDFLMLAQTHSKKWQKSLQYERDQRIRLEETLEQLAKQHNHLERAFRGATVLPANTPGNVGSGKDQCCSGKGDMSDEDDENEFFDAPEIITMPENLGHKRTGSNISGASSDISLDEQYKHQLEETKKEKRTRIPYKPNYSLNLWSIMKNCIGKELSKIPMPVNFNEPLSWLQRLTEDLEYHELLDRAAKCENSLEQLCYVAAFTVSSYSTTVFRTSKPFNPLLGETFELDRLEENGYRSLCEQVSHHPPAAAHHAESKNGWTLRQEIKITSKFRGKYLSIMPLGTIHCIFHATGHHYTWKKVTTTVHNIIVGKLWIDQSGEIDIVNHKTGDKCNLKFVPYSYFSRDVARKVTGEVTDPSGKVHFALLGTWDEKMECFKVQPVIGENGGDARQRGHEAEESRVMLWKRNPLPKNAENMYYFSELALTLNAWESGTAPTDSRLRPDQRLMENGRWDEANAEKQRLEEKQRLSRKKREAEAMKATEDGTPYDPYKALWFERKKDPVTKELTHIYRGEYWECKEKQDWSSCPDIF
# [1] = tested on: sphingomyelin biosynthesis in CHO-K1 cells; experiment: Sphingomyelin biosynthesis, [3H]serine pulse labeling, CHO-K1; format: cell-based, Chinese hamster; conditions: CHO-K1 cells
# OSBP [2] = biological target: T2, OSBP (Homo sapiens, UniProt P22059); experiment: OSBP protein levels by western blotting; format: cell-based; conditions: HCT-116 cells
# T2 sequence (P22059 1-807): T1 sequence (P22059 1-807 M446W) with W446M
# How it was run: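 HCT-116 cells were treated with test compound at 50 nM or 10 nM over a time course including 24 h. Some samples also received proteasome inhibitor MG-132 or lactacystin. OSBP was measured by western blotting with polyclonal rabbit anti-OSBP (N-terminus) antibody. Data are n = 3, compared with vehicle-treated cells by two-tailed Student's t-test.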
# OSBP^V582M = biological target: T3, OSBP^V582M (Homo sapiens, UniProt P22059, V582M); experiment: [3H]25-OHC binding assay, OSBP V582M mutant
# T3 sequence (P22059 1-807 V582M): T1 sequence (P22059 1-807 M446W) with W446M, V582M
# human cancer cell lines [3] = format: cell-based
# [4] = tested on: HeLa cells overexpressing wild-type OSBP; experiment: Overexpression-viability assay, wild-type OSBP-Myc-His; format: cell-based, human; conditions: 48 h, versus lacZ
# OSBP [5] = biological target: T2, OSBP; experiment: OSBP localization by immunofluorescence microscopy, HCT-116; format: cell-based; conditions: HCT-116 cells, 4 h; 5 μM schweinfurthin A, 10 nM OSW-1, 20 nM cephalostatin 1
# How it was run: (§1)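 Cells on coverslips were grown 72 h, then given test compound or vehicle (4 h for HCT-116). They were fixed 10 min in 3.7% formaldehyde/PBS and permeabilised 5 min in 0.5% Triton X-100. Blocking used Image-iT FX, then 1% BSA/PBS. Rabbit anti-OSBP (N-terminus) and mouse anti-p230 were applied overnight at 4 °C, then Alexa Fluor secondaries for 60 min with Hoechst 33258. Imaging was by confocal microscopy.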
# OSBP [6] = biological target: T2, OSBP; experiment: OSBP localization by immunofluorescence microscopy, A549; format: cell-based; conditions: A549 cells
# How it was run: as §1
# HCT-116 cells = experiment: Suppression of antiproliferative activity by 25-OHC coadministration; format: cell-based, human
# How it was run: (§2)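 HCT-116 p21+/+ and p21−/− cells were seeded in 96-well plates and rested 24 h. A time-zero plate was read with CellTiter-Blue (resazurin) after 90 min at 37 °C, fluorescence 544 nm ex / 590 nm em. Serially diluted test compound was added as 4× solution. Viability was re-read at 48 h and GI50 derived. For coadministration, 10 μM 25-OHC was added with test compound at 250 nM or 10 nM.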
# human cancer cell lines [7] = conditions: cited from earlier work
# HCT-116 p21^−/− cells [8] = experiment: Cell viability assay, HCT-116 p21-/-; format: cell-based, human; conditions: GI50 after 48 h
# How it was run: as §2
# [9] = tested on: HCT-116 p21^−/− cells stably transfected with shOSBP or shNT; experiment: OSBP shRNA knockdown and dose-shift experiment; format: cell-based, human; conditions: 72 h
# How it was run: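 HCT-116 p21−/− cells were stably transfected with OSBP-targeting or nontargeting shRNA in the pSIREN-RetroQ vector. […] Values are mean ± s.d. of 3–4 experiments, compared with shNT cells by two-tailed Student's t-test.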
# CERT = CERT protein amount in treated cells; format: cell-based, human; conditions: GI90 concentration, HCT-116 or A549 cells
# [10] = tested on: HeLa cells overexpressing ORP4L; experiment: Overexpression-viability assay, ORP4L-Myc-His; format: cell-based, human; conditions: 48 h, versus lacZ
# HCT-116 p21^−/− cells [11] = conditions: cited from earlier work
smiles,measurement,setting,value
"C[C@H](CCCC(C)(C)O)[C@H]1CC[C@H]2[C@@H]3CC=C4C[C@@H](O)CC[C@]4(C)[C@H]3CC[C@]12C [25-OHC, 25-hydroxycholesterol, reference compound]",Kd,OSBP^M446W,41 nM
same,Increase in the biosynthesis of sphingomyelin,"[1]; 5 μM, 6 h",approximately four
same,Effect on sphingomyelin biosynthesis,[1]; GI90 dose (15 μM),robust stimulation
same,Effect on OSBP levels (compound alone),OSBP [2]; 25-OHC 10 μM,did not affect OSBP levels
same,Kd,OSBP^V582M,82 nM
same,Cytotoxicity,human cancer cell lines [3],not cytotoxic at concentrations up to 10 μM
"C[C@@H]1[C@]2(O[C@H]3C=C4[C@@H]5CC[C@H]6Cc7nc8c(nc7C[C@]6(C)[C@H]5C[C@@H](O)[C@]4(C)[C@]31O)C[C@@H]1CC[C@H]3C4=CC[C@@H]5[C@H](C)[C@@]6(OC[C@]45C(=O)C[C@@H]3[C@@]1(C)C8)OC(C)(C)C[C@H]6O)O[C@](C)(CO)C[C@H]2O [cephalostatin 1, Cephalostatin 1]",Desensitization factor by OSBP overexpression (relative GI30),[4],2–5
same,OSBP localization,OSBP [5],partially localize to the plasma membrane
same,OSBP localization,OSBP [6],dispersal or vesiculation of OSBP
same,Effect of 10 μM 25-OHC coadministration on growth inhibition,"HCT-116 cells; HCT-116 cells, 250 nM cephalostatin 1 or 10 nM OSW-1",nearly complete desensitization
same,inhibition at 0.25 µM,"HCT-116 cells; Homo sapiens, HCT-116, 48 h, read-out: Growth inhibition when administered alone",> 75%
same,Ki,OSBP^M446W,31 nM
same,GI50 (half-maximal inhibitory concentration),human cancer cell lines [7],nanomolar range
same,p21^−/− selectivity of growth inhibition (HCT-116 p21^−/− versus wild-type),HCT-116 p21^−/− cells [8],selectively growth-inhibitory
same,Sensitization by OSBP shRNA knockdown (GI50 shift shOSBP vs shNT),[9],four
same,Reduction in OSBP protein levels,"OSBP [2]; 50 nM, 24 h",approximately 75%
same,Ki,OSBP^V582M,31 nM
same,Amount of CERT protein,CERT,not affected
same,Desensitization factor by ORP4L overexpression (relative GI30),[10],2–5
CC(/C=C/C=C(C)/C=C/C=C(\C)C(=O)O)=C1/C(=O)C[C@H]2[C@@]3(C)CCC(=O)C(C)(C)[C@@H]3CC[C@]12C [stellettin E],Times more growth-inhibitory to HCT-116 p21^−/− cells than to HCT-116 wild-type cells,HCT-116 p21^−/− cells [11],117 times

# Reference: publication PMC3158287 (Nature chemical biology, 2011)
